The source of these data is ChEMBL document CHEMBL4028864 (J Med Chem, 2017).

For one assay, the target named is Histone deacetylase 1 (Homo sapiens, UniProt Q13547). As to the kind of experiment: Inhibition of C-terminal FLAG His tagged full length human recombinant HDAC1 (1 to 482 residues) expressed in baculovirus infected sf21 cells using RHKKAc as substrate in presence of ATP.
The target in assay [1] is T1, Protein deacetylase HDAC6 (Homo sapiens, UniProt Q9UBN7).
T1 sequence (Q9UBN7 whole entry): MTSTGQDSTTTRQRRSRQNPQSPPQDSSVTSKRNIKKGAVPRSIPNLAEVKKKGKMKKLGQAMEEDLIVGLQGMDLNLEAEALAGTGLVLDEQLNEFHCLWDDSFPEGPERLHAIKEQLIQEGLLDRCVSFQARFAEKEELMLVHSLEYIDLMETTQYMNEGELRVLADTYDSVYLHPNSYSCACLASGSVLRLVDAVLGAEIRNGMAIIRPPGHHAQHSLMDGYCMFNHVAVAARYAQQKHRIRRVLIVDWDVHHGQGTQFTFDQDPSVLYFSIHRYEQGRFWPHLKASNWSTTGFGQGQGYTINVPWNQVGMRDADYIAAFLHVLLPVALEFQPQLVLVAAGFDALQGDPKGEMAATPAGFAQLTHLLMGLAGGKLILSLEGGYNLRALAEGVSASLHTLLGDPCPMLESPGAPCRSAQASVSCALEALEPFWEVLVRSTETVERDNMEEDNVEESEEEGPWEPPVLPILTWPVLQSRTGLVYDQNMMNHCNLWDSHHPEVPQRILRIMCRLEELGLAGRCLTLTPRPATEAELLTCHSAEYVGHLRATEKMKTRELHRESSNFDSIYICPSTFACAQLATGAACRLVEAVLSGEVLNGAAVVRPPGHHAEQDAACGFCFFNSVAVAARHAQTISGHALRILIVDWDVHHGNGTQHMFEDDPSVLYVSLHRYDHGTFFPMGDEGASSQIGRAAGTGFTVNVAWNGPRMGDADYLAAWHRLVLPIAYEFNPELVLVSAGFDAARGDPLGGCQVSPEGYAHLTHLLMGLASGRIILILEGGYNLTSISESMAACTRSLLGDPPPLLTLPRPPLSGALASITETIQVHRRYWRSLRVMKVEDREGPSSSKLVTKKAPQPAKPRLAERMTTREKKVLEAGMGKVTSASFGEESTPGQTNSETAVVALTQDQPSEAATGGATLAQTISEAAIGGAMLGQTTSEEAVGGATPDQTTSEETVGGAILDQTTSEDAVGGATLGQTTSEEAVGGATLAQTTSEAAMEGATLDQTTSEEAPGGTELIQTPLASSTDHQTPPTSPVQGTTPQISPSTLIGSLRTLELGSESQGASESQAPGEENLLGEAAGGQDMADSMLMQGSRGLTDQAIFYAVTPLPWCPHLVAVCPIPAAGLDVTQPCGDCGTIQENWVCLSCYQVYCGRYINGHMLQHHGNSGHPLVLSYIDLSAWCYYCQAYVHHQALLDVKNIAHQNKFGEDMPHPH
As to the kind of experiment: Inhibition of N-terminal GST tagged human HDAC6 (1 to 1215 residues) expressed in baculovirus infected insect cells using RHKKAc as substrate in presence of ATP.

The target of assay [2] is Non-receptor tyrosine-protein kinase TYK2 (Homo sapiens, UniProt P29597). As to the kind of experiment: Inhibition of human TYK2 using KKSRGDYMTMQIG as substrate in presence of [gamma-33P]-ATP. The essentials:
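Kinase inhibition was tested by radiometric "Hotspot" profiling at a contract laboratory with 10 μM ATP.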

Assay [3] has as its target T2, Tyrosine-protein kinase JAK3 (Homo sapiens, UniProt P52333).
T2 sequence (P52333 whole entry): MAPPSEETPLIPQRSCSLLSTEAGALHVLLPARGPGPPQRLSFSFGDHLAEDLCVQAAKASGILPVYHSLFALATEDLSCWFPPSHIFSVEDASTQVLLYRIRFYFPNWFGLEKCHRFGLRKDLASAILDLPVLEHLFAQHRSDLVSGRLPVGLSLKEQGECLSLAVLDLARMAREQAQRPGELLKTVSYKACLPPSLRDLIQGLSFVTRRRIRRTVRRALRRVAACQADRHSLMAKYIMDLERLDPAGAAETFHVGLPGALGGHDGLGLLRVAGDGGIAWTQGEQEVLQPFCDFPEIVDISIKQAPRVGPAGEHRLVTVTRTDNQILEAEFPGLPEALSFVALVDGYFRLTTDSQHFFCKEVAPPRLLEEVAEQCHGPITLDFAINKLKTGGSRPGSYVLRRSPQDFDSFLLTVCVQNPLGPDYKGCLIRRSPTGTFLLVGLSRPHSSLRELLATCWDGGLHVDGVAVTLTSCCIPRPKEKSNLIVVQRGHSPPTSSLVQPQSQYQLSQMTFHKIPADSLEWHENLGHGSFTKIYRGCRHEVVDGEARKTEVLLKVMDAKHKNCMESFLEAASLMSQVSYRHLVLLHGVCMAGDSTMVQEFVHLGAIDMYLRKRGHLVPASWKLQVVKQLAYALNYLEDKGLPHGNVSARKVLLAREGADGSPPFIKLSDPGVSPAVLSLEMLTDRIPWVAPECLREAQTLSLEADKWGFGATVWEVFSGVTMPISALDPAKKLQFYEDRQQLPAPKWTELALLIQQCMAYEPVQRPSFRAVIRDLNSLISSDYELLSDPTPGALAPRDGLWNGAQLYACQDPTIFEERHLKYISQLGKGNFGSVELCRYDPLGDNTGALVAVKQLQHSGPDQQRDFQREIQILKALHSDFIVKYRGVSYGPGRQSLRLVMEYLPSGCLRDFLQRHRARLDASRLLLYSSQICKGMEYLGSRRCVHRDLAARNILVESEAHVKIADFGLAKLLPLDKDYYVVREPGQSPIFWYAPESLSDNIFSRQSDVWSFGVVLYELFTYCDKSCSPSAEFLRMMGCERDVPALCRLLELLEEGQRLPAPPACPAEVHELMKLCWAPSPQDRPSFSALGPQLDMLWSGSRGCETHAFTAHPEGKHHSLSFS
The assay is described as follows: Inhibition of wild type human JAK3 (I781 to S1124 residues) expressed in mammalian cells assessed as residual activity at 1 uM by KINOMEscan assay relative to control. The class given is cell-based. To be noted: read-out: Activity.

Assay [4] deals with SRSF protein kinase 3 (Homo sapiens) (UniProt Q9UPE1). As to the kind of experiment: Inhibition of wild type human SRPK3 (P41 to P567 residues) expressed in bacterial cells assessed as residual activity at 1 uM by KINOMEscan assay relative to control. The format is cell-based.
SRSF protein kinase 3 (Homo sapiens), sequence (Q9UPE1 whole entry, the tested form may be a part): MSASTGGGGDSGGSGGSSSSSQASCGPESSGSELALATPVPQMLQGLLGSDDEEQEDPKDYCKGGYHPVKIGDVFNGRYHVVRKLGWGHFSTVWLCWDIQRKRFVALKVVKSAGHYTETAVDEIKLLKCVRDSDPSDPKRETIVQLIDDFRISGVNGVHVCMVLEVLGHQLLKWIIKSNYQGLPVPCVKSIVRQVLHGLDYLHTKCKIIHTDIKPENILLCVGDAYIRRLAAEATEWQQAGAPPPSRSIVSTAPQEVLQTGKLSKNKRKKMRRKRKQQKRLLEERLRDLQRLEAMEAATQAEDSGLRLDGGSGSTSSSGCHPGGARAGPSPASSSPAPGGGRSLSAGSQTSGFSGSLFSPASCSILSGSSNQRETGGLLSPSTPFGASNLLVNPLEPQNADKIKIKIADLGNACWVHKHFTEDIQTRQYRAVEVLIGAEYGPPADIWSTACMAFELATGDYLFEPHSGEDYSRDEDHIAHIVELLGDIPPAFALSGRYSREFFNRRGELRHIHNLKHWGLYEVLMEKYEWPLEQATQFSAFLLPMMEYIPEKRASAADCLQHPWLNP
Assay [5] deals with Inhibitor of nuclear factor kappa-B kinase subunit beta (Homo sapiens) (UniProt O14920). As to the kind of experiment: Inhibition of wild type human IKKbeta (M1 to S756 residues) expressed in mammalian cells assessed as residual activity at 1 uM by KINOMEscan assay relative to control. The format is cell-based.
Inhibitor of nuclear factor kappa-B kinase subunit beta (Homo sapiens), sequence (O14920 whole entry, the tested form may be a part): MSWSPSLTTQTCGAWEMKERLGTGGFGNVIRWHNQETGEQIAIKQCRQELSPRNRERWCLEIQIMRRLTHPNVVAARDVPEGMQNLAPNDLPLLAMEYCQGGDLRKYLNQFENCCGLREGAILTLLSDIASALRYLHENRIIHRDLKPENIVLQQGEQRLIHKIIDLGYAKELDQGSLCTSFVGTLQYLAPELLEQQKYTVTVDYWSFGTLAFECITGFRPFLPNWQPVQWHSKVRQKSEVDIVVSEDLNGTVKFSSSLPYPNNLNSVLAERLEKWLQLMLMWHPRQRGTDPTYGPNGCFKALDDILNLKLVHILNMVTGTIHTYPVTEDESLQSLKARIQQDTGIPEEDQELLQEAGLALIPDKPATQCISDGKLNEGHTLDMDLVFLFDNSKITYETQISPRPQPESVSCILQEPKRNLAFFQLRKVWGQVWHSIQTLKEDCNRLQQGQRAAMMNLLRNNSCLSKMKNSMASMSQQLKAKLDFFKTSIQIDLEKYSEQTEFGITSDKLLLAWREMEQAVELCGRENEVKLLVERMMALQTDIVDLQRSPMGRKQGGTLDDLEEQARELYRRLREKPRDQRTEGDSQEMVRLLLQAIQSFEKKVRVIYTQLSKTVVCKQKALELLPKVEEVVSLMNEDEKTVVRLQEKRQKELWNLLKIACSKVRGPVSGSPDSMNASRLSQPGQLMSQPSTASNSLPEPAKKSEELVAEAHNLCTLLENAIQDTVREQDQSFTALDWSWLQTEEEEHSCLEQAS
The nature of a further assay: cells. The format is functional, cell-based. To be noted: Homo sapiens, NKYS, 48 h.
Another assay has as its system KMS-12-BM. The assay is described as follows: Induction of apoptosis in human KMS-12-BM cells assessed as increase in cleaved PARP level at 1 to 6 uM after 24 hrs by immunoblotting analysis. The class given is functional, cell-based. The method in brief:
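KMS-12-BM and MOLM-14 cells were treated for 24 h and then lysed. Cleaved PARP was detected by immunoblotting.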
On the technique in general: In western blotting, separated proteins are transferred to a membrane and probed.

As a reminder, the IC50 is the concentration needed to halve the response being measured.

Histone deacetylase 1, sequence (Q13547 whole entry, the tested form may be a part): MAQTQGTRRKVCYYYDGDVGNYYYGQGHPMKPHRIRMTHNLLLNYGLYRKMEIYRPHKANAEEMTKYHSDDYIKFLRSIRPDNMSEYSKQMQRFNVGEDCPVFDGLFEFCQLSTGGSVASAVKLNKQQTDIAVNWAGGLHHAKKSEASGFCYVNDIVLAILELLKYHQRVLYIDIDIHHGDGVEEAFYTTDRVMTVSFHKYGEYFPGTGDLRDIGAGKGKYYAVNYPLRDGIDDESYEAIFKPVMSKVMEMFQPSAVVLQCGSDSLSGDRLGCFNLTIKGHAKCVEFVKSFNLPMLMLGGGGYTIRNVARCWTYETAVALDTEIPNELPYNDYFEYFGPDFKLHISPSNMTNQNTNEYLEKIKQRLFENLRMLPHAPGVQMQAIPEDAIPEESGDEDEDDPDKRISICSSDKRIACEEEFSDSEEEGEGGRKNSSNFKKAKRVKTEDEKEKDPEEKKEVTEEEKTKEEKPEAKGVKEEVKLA
Non-receptor tyrosine-protein kinase TYK2, sequence (P29597 whole entry): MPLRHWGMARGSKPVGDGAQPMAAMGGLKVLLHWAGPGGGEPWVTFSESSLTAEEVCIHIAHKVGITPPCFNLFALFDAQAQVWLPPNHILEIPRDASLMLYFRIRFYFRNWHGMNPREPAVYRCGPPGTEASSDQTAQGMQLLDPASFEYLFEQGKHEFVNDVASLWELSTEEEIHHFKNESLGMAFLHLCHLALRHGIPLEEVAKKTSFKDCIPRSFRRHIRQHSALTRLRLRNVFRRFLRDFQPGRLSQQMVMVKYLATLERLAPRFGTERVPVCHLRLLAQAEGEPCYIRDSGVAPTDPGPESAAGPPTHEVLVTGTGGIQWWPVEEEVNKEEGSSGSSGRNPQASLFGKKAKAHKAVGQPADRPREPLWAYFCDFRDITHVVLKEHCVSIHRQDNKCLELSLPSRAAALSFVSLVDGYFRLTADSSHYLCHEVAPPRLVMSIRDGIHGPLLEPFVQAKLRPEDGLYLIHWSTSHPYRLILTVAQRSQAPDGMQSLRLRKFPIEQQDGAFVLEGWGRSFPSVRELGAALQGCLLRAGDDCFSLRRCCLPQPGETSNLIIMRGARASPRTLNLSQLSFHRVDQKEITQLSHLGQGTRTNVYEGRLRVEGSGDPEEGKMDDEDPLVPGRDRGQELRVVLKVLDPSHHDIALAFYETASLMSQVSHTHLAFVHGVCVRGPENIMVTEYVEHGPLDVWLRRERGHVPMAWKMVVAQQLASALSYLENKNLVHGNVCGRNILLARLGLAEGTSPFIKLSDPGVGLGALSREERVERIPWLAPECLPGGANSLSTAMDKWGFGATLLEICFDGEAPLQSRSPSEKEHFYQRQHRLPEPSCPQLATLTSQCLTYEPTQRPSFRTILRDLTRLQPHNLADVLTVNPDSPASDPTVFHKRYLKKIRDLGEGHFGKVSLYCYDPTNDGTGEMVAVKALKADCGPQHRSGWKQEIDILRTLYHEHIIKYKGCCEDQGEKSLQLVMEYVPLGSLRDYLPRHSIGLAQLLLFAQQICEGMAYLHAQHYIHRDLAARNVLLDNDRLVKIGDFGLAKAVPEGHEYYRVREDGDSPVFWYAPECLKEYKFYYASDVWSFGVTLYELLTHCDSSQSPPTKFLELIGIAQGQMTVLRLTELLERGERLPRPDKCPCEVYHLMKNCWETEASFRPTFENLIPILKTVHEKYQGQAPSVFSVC

For the compound `O=C(CCCCCCn1cc(-c2ncnc3[nH]ccc23)cn1)NO`, the IC50 worked out at 6.9 nM at Histone deacetylase 1, 1.4 nM in assay [1], 188 nM in assay [2] and 450 nM in “cells”. Moreover, the activity at 1 µM in assay [3] was 0.75%. The Activity in assay [4] was 18%; in assay [5], 30%; in the assay on KMS-12-BM, “Dose-dependent effect”.
